The structures appear in SMILES notation.

Data set [1] addresses T1, Histamine H2 receptor (Homo sapiens, UniProt P25021). The experiment in a line: Displacement of [3H]UR-DE257 from human histamine H2 receptor stably expressed in baculovirus infected Sf9 cell membrane co-expressing RG-Salpha S incubated for 60 mins by scintillation counting analysis. The data set is classed as cell membranes.
The target of data set [2] is T2, Histamine H3 receptor (Homo sapiens, UniProt Q9Y5N1). Description: Displacement of [3H]UR-PI294 from human histamine H3 receptor stably expressed in baculovirus infected Sf9 cell membrane co-expressing G-alphai2 and G-beta1gamma2 incubated for 60 mins by scintillation counting analysis. The class given is cell membranes. The essentials:
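hH3R + Gαi2 + Gβ1γ2 expressed in Sf9 membranes. […] Mean ± SEM from N independent experiments in triplicate.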

Data set [3] can be described thus: Chemical stability in pH 7.4 buffer measured at 0 to 2 weeks by HPLC analysis. The class given is physicochemical. The conditions noted are these: time 0-2 weeks.
Data set [4] addresses Histamine H1 receptor (Homo sapiens, UniProt P35367).
Data set [5] concerns the target T2, Histamine H3 receptor.
For data set [6], the target named is Histamine H4 receptor (Homo sapiens, UniProt Q9H3N8).
The target of data set [7] is T3, D(2) dopamine receptor (Homo sapiens, UniProt P14416). The experiment in a line: Displacement of [3H]N-methylspiperone from human D2 long receptor stably expressed in HEK293T cells co-expressing luciferase and CEK incubated for 140 mins by radioligand competition binding based assay. The data set is classed as cell-based.
The target in data set [8] is T4, D(3) dopamine receptor (Homo sapiens, UniProt P35462). Description: Displacement of [3H]N-methylspiperone from human D3 receptor stably expressed in HEK293T cells co-expressing luciferase and CEK incubated for 140 mins by radioligand competition binding based assay. The class given is cell-based.
In data set [9] the target is T5, Histamine H2 receptor (Cavia porcellus, UniProt P47747). The experiment in a line: Agonist activity at guinea pig histamine H2 receptor stably transfected in HEK293T cells co-expressing NlucN-mGs/gpH2R-NlucC by mini-G protein recruitment assay. The data set is classed as functional, cell-based.
For data set [10], the target named is T5, Histamine H2 receptor. Description: Agonist activity at histamine H2 receptor in spontaneous beating guinea pig right atrium assessed as increase in heart beat. The class given is functional, tissue-based, Right cardiac atrium.
The target of data set [11] is T4, D(3) dopamine receptor. Description: Agonist activity at human D3 receptor stably expressed in HEK293T cells co-expressing ElucN-betaarr2 hD3R-ElucC by beta-arrestin2 recruitment assay. The data set is classed as functional, cell-based.
In data set [12] the target is Histamine H2 receptor (Cavia porcellus) (UniProt P47747). Description: Agonist activity at guinea pig histamine H2 receptor stably transfected in HEK293T cells co-expressing NlucN-mGs/gpH2R-NlucC assessed as maximum efficacy at 100 uM by mini-G protein recruitment assay relative to histamine. The data set is classed as functional, cell-based.
For data set [13], the target named is T1, Histamine H2 receptor. Description: Agonist activity at human histamine H2 receptor stably expressed in HEK293T cells co-expressing ARRB2 incubated for 60 mins by beta-arrestin2 recruitment assay. The class given is functional, cell-based.
Data set [14] has as its target Histamine H2 receptor (Cavia porcellus) (UniProt P47747). Description: Agonist activity at histamine H2 receptor in spontaneous beating guinea pig right atrium assessed as increase in heart beat at 30 uM relative to histamine. The class given is functional, tissue-based. The conditions noted are these: Right cardiac atrium.
In data set [15] the target is T3, D(2) dopamine receptor. The class given is functional, cell-based, HEK293T.
Data set [16] concerns the target T1, Histamine H2 receptor. Description: Agonist activity at human histamine H2 receptor stably expressed in HEK293T cells co-expressing NlucN-mGs/hH2R-NlucC assessed as induction of mini-Gs protein recruitment using furimazine as substrate measured for 45 mins by luminescence assay.
In data set [17] the target is T1, Histamine H2 receptor. Description: Agonist activity at human histamine H2 receptor stably expressed in baculovirus infected Sf9 cell membrane co-expressing RG-Salpha S incubated for 90 mins by [35S]GTPgammaS binding based liquid scintillation counting method. The class given is functional, cell membranes.

Chain of Histamine H1 receptor (P35367 whole entry): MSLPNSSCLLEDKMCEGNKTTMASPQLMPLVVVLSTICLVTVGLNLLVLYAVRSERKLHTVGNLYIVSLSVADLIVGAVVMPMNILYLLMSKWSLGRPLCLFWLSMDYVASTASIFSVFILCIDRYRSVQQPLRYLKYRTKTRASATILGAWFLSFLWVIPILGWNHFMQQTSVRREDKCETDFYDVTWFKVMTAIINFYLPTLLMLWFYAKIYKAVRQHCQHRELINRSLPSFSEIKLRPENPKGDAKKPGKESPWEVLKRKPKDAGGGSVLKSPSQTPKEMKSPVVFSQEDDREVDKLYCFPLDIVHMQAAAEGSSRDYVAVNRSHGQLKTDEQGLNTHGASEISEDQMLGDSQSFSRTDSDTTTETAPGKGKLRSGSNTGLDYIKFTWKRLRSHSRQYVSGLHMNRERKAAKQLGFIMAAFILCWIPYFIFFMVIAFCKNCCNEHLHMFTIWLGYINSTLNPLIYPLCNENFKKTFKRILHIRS
T3 sequence (P14416 whole entry): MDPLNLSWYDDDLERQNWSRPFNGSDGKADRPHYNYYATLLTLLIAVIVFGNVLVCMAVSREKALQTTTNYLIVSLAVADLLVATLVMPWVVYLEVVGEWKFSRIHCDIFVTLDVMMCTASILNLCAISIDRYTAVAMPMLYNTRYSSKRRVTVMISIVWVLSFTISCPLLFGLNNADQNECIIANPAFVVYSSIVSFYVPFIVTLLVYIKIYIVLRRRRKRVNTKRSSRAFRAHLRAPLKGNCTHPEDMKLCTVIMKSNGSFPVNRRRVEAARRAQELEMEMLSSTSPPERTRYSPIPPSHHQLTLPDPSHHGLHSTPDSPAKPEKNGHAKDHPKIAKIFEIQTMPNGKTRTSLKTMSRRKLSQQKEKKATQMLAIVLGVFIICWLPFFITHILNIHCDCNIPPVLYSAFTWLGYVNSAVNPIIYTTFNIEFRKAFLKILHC
Chain of Histamine H4 receptor (Q9H3N8 whole entry): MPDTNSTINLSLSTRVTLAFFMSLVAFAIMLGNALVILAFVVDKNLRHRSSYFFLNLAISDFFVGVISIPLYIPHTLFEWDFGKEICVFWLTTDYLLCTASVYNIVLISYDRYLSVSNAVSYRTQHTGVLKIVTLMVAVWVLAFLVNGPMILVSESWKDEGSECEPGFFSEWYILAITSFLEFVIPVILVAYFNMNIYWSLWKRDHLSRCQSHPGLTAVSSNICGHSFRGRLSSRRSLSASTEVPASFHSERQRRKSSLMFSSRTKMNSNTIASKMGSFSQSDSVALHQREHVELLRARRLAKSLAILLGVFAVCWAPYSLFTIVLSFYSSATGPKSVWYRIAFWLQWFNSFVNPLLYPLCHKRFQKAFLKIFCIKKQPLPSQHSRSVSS
T1 sequence (P25021 whole entry): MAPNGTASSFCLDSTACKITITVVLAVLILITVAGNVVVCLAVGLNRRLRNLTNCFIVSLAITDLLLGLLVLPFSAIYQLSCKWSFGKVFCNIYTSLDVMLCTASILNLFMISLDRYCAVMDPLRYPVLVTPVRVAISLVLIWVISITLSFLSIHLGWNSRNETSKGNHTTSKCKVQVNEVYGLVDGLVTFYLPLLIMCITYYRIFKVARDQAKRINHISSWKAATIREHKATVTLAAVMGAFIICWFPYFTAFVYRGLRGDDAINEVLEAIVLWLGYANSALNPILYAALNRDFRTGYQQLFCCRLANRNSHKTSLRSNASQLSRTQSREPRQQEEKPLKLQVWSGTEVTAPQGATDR
T4 sequence (P35462 whole entry): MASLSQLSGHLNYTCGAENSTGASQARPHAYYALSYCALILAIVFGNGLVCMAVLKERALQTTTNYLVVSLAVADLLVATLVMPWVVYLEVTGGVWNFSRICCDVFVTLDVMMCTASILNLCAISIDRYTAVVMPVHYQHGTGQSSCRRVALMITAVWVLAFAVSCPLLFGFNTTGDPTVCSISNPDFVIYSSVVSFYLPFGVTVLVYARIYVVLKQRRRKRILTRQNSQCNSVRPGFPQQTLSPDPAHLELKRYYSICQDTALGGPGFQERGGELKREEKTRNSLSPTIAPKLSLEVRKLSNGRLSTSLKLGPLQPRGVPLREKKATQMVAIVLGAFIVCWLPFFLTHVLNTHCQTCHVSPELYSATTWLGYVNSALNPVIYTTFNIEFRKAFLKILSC
T5 sequence (P47747 whole entry): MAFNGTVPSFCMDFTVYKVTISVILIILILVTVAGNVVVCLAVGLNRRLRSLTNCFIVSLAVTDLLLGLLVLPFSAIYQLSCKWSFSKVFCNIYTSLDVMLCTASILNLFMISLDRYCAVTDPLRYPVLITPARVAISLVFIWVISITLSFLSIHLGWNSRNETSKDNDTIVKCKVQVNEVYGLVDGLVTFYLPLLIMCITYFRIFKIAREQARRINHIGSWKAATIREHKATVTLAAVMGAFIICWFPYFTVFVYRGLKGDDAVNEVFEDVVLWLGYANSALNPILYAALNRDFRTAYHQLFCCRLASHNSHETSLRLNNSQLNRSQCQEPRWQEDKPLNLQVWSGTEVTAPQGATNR
Chain of Histamine H2 receptor (Cavia porcellus) (P47747 whole entry): as above
T2 sequence (Q9Y5N1 whole entry): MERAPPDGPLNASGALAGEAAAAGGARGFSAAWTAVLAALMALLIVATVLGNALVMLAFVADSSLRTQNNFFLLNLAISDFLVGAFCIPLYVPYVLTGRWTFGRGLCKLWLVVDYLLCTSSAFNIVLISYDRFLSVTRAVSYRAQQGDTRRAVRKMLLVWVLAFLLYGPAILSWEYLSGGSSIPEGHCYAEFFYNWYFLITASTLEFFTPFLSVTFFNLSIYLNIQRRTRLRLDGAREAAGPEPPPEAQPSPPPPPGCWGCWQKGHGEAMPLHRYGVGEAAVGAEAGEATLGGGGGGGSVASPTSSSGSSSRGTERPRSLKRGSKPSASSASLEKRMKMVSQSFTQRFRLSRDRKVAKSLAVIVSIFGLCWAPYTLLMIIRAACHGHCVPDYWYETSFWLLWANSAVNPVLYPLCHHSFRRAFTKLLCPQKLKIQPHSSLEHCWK

Regarding `CCCCCNC(=O)/N=C(\N)NCC1CCc2nc(N)sc2C1.O=C(O)C(F)(F)F.O=C(O)C(F)(F)F` (stereo not drawn), the Ki in data set [1] is 155 nM; in data set [2], 6610 nM; in [4] it was 5250 nM; in [5], 6610 nM; in data set [6] it was 5890 nM. The Stability entry in [3] was “Stable”. Moreover, the equilibrium dissociation constant (Kd) came out at 4.5 nM in data set [4], 3 nM in [5] and 16 nM in data set [6].

For the compound `CCCCCCNC(=O)/N=C(\N)NCCCc1nnc(N)o1.O=C(O)C(F)(F)F.O=C(O)C(F)(F)F`, the inhibition constant (Ki) is 389 nM in data set [1], above 10000 nM in data set [2], 8910 nM in [4] and above 10000 nM in data set [6]. In addition, the Stability result in data set [3] is “Stable”. In addition, the Kd was determined as 4.5 nM in [4] and 16 nM in [6].

As for `Cc1ccc(CC(C)CNC(=O)/N=C(\N)NCCCc2nnc(N)s2)cc1.O=C(O)C(F)(F)F.O=C(O)C(F)(F)F` (stereo not drawn), the inhibition constant Ki in [2] was 2340 nM; in data set [7], 1070 nM; in data set [8], 2040 nM; in data set [4] it was 1350 nM; in data set [6], 6920 nM. For the same compound, in data set [3], the Stability entry is “Stable”. For the same compound, the concentration for a half-maximal effect (EC50) in [9] was 14.8 nM; in [10] it was 95.5 nM; in data set [11] it was above 10000 nM. In addition, the Kd in data set [4] was 4.5 nM; in data set [6] it was 16 nM.

For the compound `CCCCCCNC(=O)/N=C(\N)NCCCc1nnc(N)s1`, the inhibition constant Ki is 5.13 nM in data set [1]; above 10000 nM in data set [2]; above 10000 nM in data set [7]; 589 nM in [8]; 5010 nM in data set [4]; above 10000 nM in data set [6]. Also, the Emax in data set [12] was 96%; in data set [14], 106%. In addition, the EC50 in data set [13] was 1070 nM; in data set [9] it was 2.29 nM; in data set [10], 4.79 nM; in data set [15], above 10000 nM; in data set [11], 813 nM; in [16] it was 6.03 nM. Moreover, the Kd in [4] stood at 4.5 nM; in data set [6], 16 nM.

Take `CC(NC(=O)/N=C(\N)NCCCc1nnc(N)s1)c1cccc(F)c1` (stereo not drawn): the inhibitory constant (Ki) is 8.13 nM in data set [1]; above 10000 nM in data set [2]; above 10000 nM in [7]; 661 nM in data set [8]; 10500 nM in [4]; above 10000 nM in data set [6]. The values for the maximum response (Emax) in data set [12] and in data set [14] were 93% and 110%, respectively. The concentration giving a half-maximal response (EC50) in data set [13] is 75.9 nM; in data set [9] it was 6.92 nM; in data set [10], 0.912 nM; in data set [15], above 10000 nM; in data set [11] it was 1910 nM; in [16], 8.13 nM. In addition, the Kd in data set [4] stood at 4.5 nM; in [6], 16 nM.

Regarding `CCCCCNC(=O)/N=C(/N)NCCCc1nnc(C)s1.O=C(O)C(F)(F)F`, the Ki is 2190 nM in data set [1], above 10000 nM in data set [2], above 10000 nM in [4] and above 10000 nM in data set [6]. Moreover, the Stability entry in data set [3] is given as “Stable”. Moreover, the dissociation constant Kd in data set [4] was found to be 4.5 nM; in [6], 16 nM.

For `CCCCCNC(=O)/N=C(\N)Nc1ccc(-c2sc(N)nc2C)cc1.O=C(O)C(F)(F)F.O=C(O)C(F)(F)F`, the Ki in data set [1] is 457 nM; in [2], 11500 nM; in [4] it was 3720 nM; in data set [5], 11500 nM; in data set [6] it was 7760 nM. In addition, in [3], the Stability entry was “Stable”. The Kd in [4] was found to be 4.5 nM; in [5], 3 nM; in data set [6], 16 nM.

In the case of `Cc1nc(N)oc1CCCN/C(N)=N/C(=O)NCC(C)C1CCCCC1.O=C(O)C(F)(F)F.O=C(O)C(F)(F)F` (stereo not drawn), the Ki in data set [1] was 245 nM; in [2], 8320 nM; in data set [4], 6030 nM; in [6], 7590 nM. In addition, in [3], the Stability entry is on record as “Stable”. Moreover, the Kd in [4] was found to be 4.5 nM; in [6], 16 nM.

For the compound `CC(CNC(=O)/N=C(\N)NCCCc1nnc(N)s1)C1CCCCC1` (stereo not drawn), the Ki in [1] is 19.5 nM; in data set [2], 2750 nM; in data set [7], 1620 nM; in data set [8] it was 234 nM; in data set [4] it was 7410 nM; in data set [6], 12600 nM. Besides, the EC50 in data set [13] was 135 nM; in data set [17], 13.2 nM; in [15], above 10000 nM; in data set [11], 1350 nM; in data set [16] it was 10.7 nM. For the same compound, the Kd stood at 4.5 nM in data set [4] and 16 nM in [6].

With `CCCCCNC(=O)/N=C(\N)Nc1cccc(-c2sc(N)nc2C)c1.O=C(O)C(F)(F)F.O=C(O)C(F)(F)F`, the Ki is 191 nM in data set [1], 9550 nM in data set [2], 6610 nM in data set [4] and 7410 nM in [6]. Besides, the Stability result in data set [3] is “Stable”. Moreover, the Kd in data set [4] came to 4.5 nM; in [6], 16 nM.

As for `N/C(=N\C(=O)NCCCCCCNC(=O)/N=C(\N)NCCCc1nnc(N)s1)NCCCc1nnc(N)s1`, the inhibition constant (Ki) in data set [1] is 5.25 nM; in data set [2], 10000 nM; in [7], 955 nM; in [4] it was 3550 nM; in [6] it was above 10000 nM. The half-maximal effective concentration (EC50) is 407 nM in data set [13], 34.7 nM in data set [17], 1120 nM in data set [15] and 20 nM in data set [16]. Moreover, the results for the Kd in data set [4] and in [6] were 4.5 nM and 16 nM, respectively.

Turning to `CCCCCNC(=O)/N=C(\N)NCCCc1cnc(N)s1.O=C(O)C(F)(F)F.O=C(O)C(F)(F)F`, the Ki is 22.9 nM in [1], above 10000 nM in data set [2], 9550 nM in data set [4] and above 10000 nM in [6]. In data set [3], the Stability result is listed as “Stable”. The EC50 in data set [13] is 56.2 nM; in data set [16] it was 6.03 nM. In addition, the results for the dissociation constant (Kd) in [4] and in [6] were 4.5 nM and 16 nM, respectively.

`C[C@@H](NC(=O)/N=C(\N)NCCCc1nnc(N)s1)c1ccccc1`: the Ki was 12.9 nM in data set [1]; above 10000 nM in data set [2]; above 10000 nM in data set [7]; 3240 nM in data set [8]; above 10000 nM in data set [4]; above 10000 nM in data set [6]. Besides, the Emax in data set [12] was determined as 90%; in data set [14], 98%. Moreover, the EC50 in data set [13] was 282 nM; in [9], 25.1 nM; in data set [10] it was 2.88 nM; in [15] it was above 10000 nM; in data set [11], 1070 nM; in data set [16], 20 nM. In addition, the Kd in [4] was determined as 4.5 nM; in data set [6], 16 nM.

The values are drawn from ChEMBL document CHEMBL5149991 (J Med Chem, 2021).
